The list is not random: actives were taken first. Their share in the collection is about 1.8%.
M5 antag: human M5 muscarinic receptor antagonists, primary screen, CHO cells, Fluo-8 calcium fluorescence. Muscarinic acetylcholine receptor M5 (Homo sapiens), P08912. CHO-hM5 cells, ACh EC80. inhibition, % at 3 µM. 360,000 compounds, 0.59% hits. AID 624040, 2012;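 active = inhibition above a per-plate cutoff, the mean of that plate's test compounds plus 3 SD, cut at about 27% in these data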;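 also: 0% = acetylcholine EC80 with DMSO and 100% = DMSO without agonist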
M5 PAM: human M5 muscarinic receptor positive allosteric modulators, primary screen, CHO-K1 cells, Fluo-8 calcium fluorescence; CHO-K1 hM5, ACh EC20 PAM; 0% = ACh EC20, 100% = ACh EC100; activation, % at 3 µM; 360,000 compounds, 0.3% hits;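 active = activation above the run cutoff, the mean activation of all test compounds plus 3 SD, cut at about 18% in these data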
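Test system: CHO-K1 hM5 cells / Doses: single-point, 3 µM nominal / Times: Post-acetylcholine fluorescence recording 140 s / Technique: Fluo-8 calcium fluorescence / Measure: Max/basal fluorescence ratio as % of EC20–EC100 ACh window / Benchmarks: low control EC20 acetylcholine (0%), high control EC100 acetylcholine (100%) / Replicates: one well per compound, no replicates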
M5 ag: human M5 muscarinic receptor agonists, primary screen, CHO-K1 cells, Fluo-8 calcium fluorescence; Muscarinic acetylcholine receptor M5 (Homo sapiens), P08912; 360,000 compounds, 0.19% hits; AID 624037, 2012; activation, % at 3 µM; CHO-K1 hM5 cells; 0% DMSO wells, 100% maximal acetylcholine response;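 active = activation above the run's mean over test compounds plus 3 SD, cut at about 23% in these data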;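 also: signal is peak over basal fluorescence ratio across the kinetic read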
M4 antag: human M4 muscarinic receptor antagonists, primary screen, CHO cells, Fluo-8 calcium fluorescence; Muscarinic acetylcholine receptor M4 (Homo sapiens), P08173; CHO-hM4 cells, ACh EC80; inhibition, % at 3 µM; 360,000 compounds, 0.73% hits;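 active = inhibition above its plate's cutoff, the mean inhibition of sample wells plus 3 SD, cut at about 27% in these data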;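 also: 0% = acetylcholine EC80 with DMSO and 100% = DMSO without agonist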
Target sequence (P08173 whole entry, looked up): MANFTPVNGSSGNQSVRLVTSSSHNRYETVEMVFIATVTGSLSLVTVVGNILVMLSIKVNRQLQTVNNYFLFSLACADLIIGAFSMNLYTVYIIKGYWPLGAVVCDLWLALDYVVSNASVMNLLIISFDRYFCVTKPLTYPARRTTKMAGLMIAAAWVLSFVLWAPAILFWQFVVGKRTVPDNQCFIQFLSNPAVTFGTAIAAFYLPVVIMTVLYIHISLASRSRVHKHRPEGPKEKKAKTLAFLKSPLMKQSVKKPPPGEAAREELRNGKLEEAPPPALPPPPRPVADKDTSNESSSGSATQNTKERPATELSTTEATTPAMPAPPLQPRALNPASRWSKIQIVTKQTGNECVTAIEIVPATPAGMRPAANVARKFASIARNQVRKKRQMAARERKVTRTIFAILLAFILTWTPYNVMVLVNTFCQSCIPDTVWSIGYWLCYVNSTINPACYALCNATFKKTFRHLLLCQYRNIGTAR
CHRM4 PAM: human M4 muscarinic receptor positive allosteric modulators, primary screen, CHO-K1 cells, Fluo-8 calcium fluorescence | Muscarinic acetylcholine receptor M4 (Homo sapiens), P08173 | CHO-K1 hM4/Gqi5, ACh EC20; 0% = ACh EC20, 100% = maximal ACh | activation, % at 3 µM | 360,000 compounds, 0.4% hits | AID 624126, 2012;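 active = activation above its plate's cutoff, the mean activation of sample wells plus 3 SD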
M4 ag: human M4 muscarinic receptor agonists, primary screen, CHO-K1 cells, Fluo-8 calcium fluorescence. CHO-K1 hM4/Gqi5; vehicle 0%, full acetylcholine response 100%. activation, % at 3 µM. 360,000 compounds, 0.14% hits. AID 624127, 2012;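 active = activation above the run mean over all test wells plus 3 SD, cut at about 32% in these data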;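 also: peak over basal fluorescence ratio per well then scaled between controls; 0% = DMSO wells and 100% = acetylcholine at EC100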
Starred values were filed as active, the others as inactive; ! = a repeat was not active.

SMILES	M5 antag	M5 PAM	M5 ag	M4 antag	CHRM4 PAM	M4 ag
CCC(C(=O)Nc1ccc(C)cc1)c1ccccc1 (stereo not given)	7	-2	-2	6	-5	1
c1ccc2c(c1)ccc1ncccc12	5	0	-3	5	21*	2
CC(C)(C#CC(O)(c1ccccc1)c1ccccc1)N1CCCC1	69*	-16	-11	79*	-26	0
Cn1nnnc1SCCNC(=O)C1CCC(=O)N(Cc2ccc(Cl)cc2)C1 (stereo not given)	-18	19*	-1	-8	9	0
Cc1cccc(C)c1NC(=O)c1ccc2sc([C@@H]3O[C@H](CO)[C@H](O)[C@H](O)[C@H]3O)nc2c1	1	-1	0	-2	2	1
NC(c1ccncc1)c1ccc(Cl)cc1 (stereo not given)	-4	-2	0	-5	4	2
O=C(c1ccccc1)c1ccccc1N1C(=O)C=CC1=O	6	3	4	72*	-41	9
Cc1ccc2nc(N3CCN(C)CC3)c(C=O)c(=O)n2c1	12	-4	-3	8	-3	0
Cc1cc(C)nc(NC2=NCC(=O)N2c2cc(Cl)cc(Cl)c2)n1	-2	7	-1	7	0	1
CC1CC(C)CN(S(=O)(=O)c2ccc(NC(=O)[C@@H]3CCCN3C(=O)c3cccs3)cc2)C1 (stereo not given in full)	3	-22	-8	28*	-6	-1
CC(C)(C)Cc1c(C2CCCCC2)nc2ccc(Cl)cn12	1	2	-1	-5	-3	1
COc1ccc(C2NC(=O)NC(C)=C2[N+](=O)[O-])cc1 (stereo not given)	9	1	1	-5	0	0
c1ccc(C2=NNC(c3ccco3)=Nc3ccccc32)cc1	-1	2	-1	0	1	0
CNCCC=C1c2ccccc2C=Cc2ccccc21	99*	-18	1	90*	-18	4
C=CCNc1sc(C(=O)c2ccccc2)c(N)c1-c1nc2ccccc2s1	-6	20*	-6	-3	29*	-3
COc1ccc(C2(C)NC(=O)N(CC(=O)Nc3cccnc3Cl)C2=O)cc1 (stereo not given)	4	-4	10	4	-2	2
Cc1cc(N/C(=N\S(=O)(=O)c2ccc(F)cc2F)c2ccccc2)no1	2	3	1	-9	20*	1
CCOC(=O)CCc1c(C)c2ccc(OC3CCCCC3=O)cc2oc1=O (stereo not given)	13	-6	-1	34*	-8	2
O=C(COC(=O)CCCCCN=C1NS(=O)(=O)c2ccccc21)Nc1ccc(Cl)c(Cl)c1	45*	-17	-4	9	-9	13
O=C1/C(=C\c2cccc(O)c2O)SC(=S)N1Cc1ccccc1	1	1	3	8	1	0
CCC(C)(C)C1CCC2(CC1)NC(=O)N(CC(=O)N(C)Cc1ccc(OC(F)F)cc1)C2=O (stereo not given)	1	0	4	-21	7	3
Nc1nonc1C(=O)NCCNC(=O)c1ccc(Cl)cc1	20	-3	-1	-7	4	1
Cc1ccc(NC(=O)c2ccccc2NS(=O)(=O)c2ccc(Cl)s2)cc1S(=O)(=O)N1CCOCC1	32*	-20	5	13	-10	14
CC(C)(C)c1ccccc1OCCN1CCCC1	11	-13	-6	32*	-32	1
CCn1cc([N+](=O)[O-])c(C(=O)N2N=C(c3ccc4ccccc4c3)CC2c2ccccc2O)n1 (stereo not given)	6	6	-1	10	1	6

Compound activity as filed in PubChem BioAssay.
